Source: ChEMBL document CHEMBL1140872, “Discovery of a potent and selective inhibitor for human carbonyl reductase 1 from propionate scanning applied to the macrolide zearalenone” (Bioorg Med Chem, 2009)

How the values were obtained:
[1] = target: T1, Serine/threonine-protein kinase 3 (Homo sapiens) (UniProt Q13188); test: Binding affinity to human recombinant STK3 expressed in Escherichia coli assessed as thermal shift by differential scanning fluorimetry
T1 sequence (whole entry): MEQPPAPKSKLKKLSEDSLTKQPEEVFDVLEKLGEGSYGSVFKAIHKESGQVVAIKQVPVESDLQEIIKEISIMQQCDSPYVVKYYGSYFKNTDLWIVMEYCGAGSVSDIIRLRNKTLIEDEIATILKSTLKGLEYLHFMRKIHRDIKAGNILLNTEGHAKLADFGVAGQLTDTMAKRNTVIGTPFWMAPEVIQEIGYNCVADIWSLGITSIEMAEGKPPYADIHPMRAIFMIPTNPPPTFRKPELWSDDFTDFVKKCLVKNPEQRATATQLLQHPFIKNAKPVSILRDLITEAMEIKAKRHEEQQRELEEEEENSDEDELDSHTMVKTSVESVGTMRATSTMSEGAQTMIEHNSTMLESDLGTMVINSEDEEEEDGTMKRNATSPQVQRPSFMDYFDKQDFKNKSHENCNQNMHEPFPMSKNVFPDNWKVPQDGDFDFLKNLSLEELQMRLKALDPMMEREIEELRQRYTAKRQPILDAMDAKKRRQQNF
Method in brief: (§1)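 Thermal-shift (DSF) binding assay with purified recombinant catalytic domains or proteins carrying an N- or C-terminal His6 tag or GST fusion. Purity was >95% by SDS/PAGE and identity was confirmed by MS. Protein was at 2 µM final in 10 mM HEPES pH 7.5 and 150 mM NaCl. Tm shift is reported, with 2 °C as the threshold for binding.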

[2] = target: Serine/threonine-protein kinase PAK 6 (Homo sapiens) (UniProt Q9NQU5); test: Binding affinity to human recombinant PAK6 expressed in Escherichia coli assessed as thermal shift by differential scanning fluorimetry; method in brief: as §1
[3] = target: Tyrosine-protein kinase Fes/Fps (Homo sapiens) (UniProt P07332); test: Binding affinity to human recombinant FES expressed in Escherichia coli assessed as thermal shift by differential scanning fluorimetry; method in brief: as §1
[4] = target: Serine/threonine-protein kinase pim-3 (Homo sapiens) (UniProt Q86V86); test: Binding affinity to human recombinant PIM3 expressed in Escherichia coli assessed as thermal shift by differential scanning fluorimetry; method in brief: as §1
[5] = target: T2, Carbonyl reductase [NADPH] 3 (Homo sapiens) (UniProt O75828); test: Binding affinity to human recombinant carbonyl reductase 3 expressed in Escherichia coli assessed as thermal shift by differential scanning fluorimetry in presence of NADPH; method in brief: as §1
T2 sequence (whole entry): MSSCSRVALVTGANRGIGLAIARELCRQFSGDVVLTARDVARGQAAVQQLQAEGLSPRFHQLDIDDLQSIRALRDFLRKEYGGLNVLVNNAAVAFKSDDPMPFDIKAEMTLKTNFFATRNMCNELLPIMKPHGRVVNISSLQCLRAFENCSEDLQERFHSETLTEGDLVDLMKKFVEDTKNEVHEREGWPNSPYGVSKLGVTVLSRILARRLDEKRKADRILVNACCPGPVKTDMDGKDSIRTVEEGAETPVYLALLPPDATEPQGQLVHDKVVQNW

[6] = target: T3, Carbonyl reductase [NADPH] 1 (Homo sapiens) (UniProt P16152); test: Binding affinity to human recombinant carbonyl reductase 1 expressed in Escherichia coli assessed as thermal shift by differential scanning fluorimetry in presence of NADPH; method in brief: as §1
T3 sequence (whole entry): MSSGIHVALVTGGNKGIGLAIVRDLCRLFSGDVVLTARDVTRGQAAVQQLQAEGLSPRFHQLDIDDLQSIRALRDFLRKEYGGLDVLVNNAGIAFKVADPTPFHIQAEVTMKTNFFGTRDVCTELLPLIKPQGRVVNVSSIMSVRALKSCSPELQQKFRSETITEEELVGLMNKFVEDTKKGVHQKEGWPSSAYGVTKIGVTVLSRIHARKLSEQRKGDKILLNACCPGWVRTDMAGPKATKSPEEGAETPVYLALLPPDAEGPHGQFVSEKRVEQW

[7] = target: T2, Carbonyl reductase [NADPH] 3 (Homo sapiens); test: Binding affinity to human recombinant carbonyl reductase 3 expressed in Escherichia coli assessed as thermal shift by differential scanning fluorimetry in presence of NADP+; method in brief: as §1
[8] = target: Serine/threonine-protein kinase 10 (Homo sapiens) (UniProt O94804); test: Binding affinity to human recombinant LOK expressed in Escherichia coli assessed as thermal shift by differential scanning fluorimetry; method in brief: as §1
[9] = target: T4, Dual specificity mitogen-activated protein kinase kinase 6 (Homo sapiens) (UniProt P52564); test: Binding affinity to human recombinant MAP2K6 expressed in Escherichia coli assessed as thermal shift by differential scanning fluorimetry; method in brief: as §1
T4 sequence (whole entry): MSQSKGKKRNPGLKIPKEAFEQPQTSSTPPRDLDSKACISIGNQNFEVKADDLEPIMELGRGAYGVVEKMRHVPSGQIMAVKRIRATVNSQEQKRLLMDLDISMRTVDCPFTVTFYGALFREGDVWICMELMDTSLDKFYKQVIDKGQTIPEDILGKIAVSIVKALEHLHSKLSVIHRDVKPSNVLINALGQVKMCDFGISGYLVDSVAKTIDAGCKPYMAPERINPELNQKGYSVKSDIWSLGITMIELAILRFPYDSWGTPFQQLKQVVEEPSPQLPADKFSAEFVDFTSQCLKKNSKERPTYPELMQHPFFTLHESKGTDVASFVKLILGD

[10] = target: STE20-like serine/threonine-protein kinase (Homo sapiens) (UniProt Q9H2G2); test: Binding affinity to human recombinant SLK expressed in Escherichia coli assessed as thermal shift by differential scanning fluorimetry; method in brief: as §1
Sequence of STE20-like serine/threonine-protein kinase (Homo sapiens) (Q9H2G2 whole entry, looked up): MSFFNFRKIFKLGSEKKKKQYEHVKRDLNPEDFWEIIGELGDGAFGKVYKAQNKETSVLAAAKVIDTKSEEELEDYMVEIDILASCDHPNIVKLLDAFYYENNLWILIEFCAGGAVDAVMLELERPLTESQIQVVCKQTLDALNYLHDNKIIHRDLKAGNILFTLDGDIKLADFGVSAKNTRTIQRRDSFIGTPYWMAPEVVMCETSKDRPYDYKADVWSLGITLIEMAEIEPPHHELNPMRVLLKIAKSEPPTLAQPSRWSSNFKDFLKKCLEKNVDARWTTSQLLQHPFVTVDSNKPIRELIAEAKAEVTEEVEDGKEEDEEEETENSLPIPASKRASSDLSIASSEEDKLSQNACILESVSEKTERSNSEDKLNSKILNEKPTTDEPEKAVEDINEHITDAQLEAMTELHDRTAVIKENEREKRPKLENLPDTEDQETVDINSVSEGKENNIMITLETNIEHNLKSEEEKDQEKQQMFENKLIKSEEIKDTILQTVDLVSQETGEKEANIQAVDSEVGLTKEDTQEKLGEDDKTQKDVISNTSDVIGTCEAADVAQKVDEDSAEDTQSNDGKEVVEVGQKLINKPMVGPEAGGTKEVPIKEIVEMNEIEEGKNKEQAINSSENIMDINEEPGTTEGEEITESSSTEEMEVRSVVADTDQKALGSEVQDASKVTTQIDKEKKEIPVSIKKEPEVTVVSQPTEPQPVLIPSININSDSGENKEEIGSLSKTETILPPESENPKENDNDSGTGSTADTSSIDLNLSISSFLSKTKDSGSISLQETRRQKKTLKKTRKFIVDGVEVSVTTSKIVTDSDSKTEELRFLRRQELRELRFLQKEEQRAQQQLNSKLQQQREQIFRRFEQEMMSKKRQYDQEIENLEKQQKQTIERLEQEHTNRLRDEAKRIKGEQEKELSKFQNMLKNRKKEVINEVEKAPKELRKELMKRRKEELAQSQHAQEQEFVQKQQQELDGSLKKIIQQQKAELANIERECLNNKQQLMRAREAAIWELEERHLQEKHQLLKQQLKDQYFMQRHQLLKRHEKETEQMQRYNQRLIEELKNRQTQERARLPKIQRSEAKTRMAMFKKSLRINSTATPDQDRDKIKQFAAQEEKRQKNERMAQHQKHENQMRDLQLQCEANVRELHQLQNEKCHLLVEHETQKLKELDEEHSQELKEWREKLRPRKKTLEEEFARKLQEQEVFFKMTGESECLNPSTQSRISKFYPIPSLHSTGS

Sequence of Serine/threonine-protein kinase PAK 6 (Homo sapiens) (Q9NQU5 whole entry, looked up): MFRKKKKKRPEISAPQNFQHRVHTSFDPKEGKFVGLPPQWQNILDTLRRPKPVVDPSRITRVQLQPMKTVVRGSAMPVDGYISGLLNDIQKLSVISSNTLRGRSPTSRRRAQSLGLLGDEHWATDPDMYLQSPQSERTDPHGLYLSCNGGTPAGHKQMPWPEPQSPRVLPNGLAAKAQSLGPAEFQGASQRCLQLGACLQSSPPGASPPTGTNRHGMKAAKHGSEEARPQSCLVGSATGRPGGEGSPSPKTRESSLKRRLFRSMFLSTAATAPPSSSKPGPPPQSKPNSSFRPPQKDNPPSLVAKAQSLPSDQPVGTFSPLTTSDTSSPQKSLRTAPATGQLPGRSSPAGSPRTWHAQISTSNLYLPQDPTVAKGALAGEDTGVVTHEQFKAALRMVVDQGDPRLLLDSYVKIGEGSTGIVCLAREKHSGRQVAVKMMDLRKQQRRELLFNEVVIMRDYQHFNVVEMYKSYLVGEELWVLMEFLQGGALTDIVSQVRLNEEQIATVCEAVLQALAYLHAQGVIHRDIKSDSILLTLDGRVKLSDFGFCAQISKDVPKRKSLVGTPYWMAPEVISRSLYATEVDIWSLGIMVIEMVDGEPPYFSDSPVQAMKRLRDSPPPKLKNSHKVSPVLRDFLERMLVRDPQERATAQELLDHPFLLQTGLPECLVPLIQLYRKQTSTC
Sequence of Serine/threonine-protein kinase 10 (Homo sapiens) (O94804 whole entry, looked up): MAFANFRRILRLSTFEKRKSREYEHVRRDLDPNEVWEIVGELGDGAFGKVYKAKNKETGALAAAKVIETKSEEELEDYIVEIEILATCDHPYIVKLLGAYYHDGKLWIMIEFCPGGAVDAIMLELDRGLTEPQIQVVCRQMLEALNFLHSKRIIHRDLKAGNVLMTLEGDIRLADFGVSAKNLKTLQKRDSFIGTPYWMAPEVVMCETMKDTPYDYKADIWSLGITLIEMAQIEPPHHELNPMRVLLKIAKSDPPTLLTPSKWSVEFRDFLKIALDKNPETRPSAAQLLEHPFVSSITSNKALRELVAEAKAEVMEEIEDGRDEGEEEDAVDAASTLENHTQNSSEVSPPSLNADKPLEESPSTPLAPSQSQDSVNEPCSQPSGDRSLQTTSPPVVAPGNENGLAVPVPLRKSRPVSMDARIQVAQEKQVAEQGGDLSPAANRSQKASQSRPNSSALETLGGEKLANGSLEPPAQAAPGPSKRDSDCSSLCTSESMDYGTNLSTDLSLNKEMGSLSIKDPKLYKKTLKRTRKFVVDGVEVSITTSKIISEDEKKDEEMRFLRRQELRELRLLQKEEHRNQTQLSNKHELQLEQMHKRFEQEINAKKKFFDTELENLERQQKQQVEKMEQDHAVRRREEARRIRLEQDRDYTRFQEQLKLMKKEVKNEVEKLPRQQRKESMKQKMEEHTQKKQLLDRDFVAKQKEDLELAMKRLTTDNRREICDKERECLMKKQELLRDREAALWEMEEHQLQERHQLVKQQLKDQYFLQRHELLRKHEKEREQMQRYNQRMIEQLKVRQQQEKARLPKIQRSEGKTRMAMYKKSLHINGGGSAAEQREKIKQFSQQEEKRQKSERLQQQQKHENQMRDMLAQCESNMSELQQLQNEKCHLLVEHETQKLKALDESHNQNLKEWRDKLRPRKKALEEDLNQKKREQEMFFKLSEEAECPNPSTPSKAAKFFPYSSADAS
Sequence of Tyrosine-protein kinase Fes/Fps (Homo sapiens) (P07332 whole entry): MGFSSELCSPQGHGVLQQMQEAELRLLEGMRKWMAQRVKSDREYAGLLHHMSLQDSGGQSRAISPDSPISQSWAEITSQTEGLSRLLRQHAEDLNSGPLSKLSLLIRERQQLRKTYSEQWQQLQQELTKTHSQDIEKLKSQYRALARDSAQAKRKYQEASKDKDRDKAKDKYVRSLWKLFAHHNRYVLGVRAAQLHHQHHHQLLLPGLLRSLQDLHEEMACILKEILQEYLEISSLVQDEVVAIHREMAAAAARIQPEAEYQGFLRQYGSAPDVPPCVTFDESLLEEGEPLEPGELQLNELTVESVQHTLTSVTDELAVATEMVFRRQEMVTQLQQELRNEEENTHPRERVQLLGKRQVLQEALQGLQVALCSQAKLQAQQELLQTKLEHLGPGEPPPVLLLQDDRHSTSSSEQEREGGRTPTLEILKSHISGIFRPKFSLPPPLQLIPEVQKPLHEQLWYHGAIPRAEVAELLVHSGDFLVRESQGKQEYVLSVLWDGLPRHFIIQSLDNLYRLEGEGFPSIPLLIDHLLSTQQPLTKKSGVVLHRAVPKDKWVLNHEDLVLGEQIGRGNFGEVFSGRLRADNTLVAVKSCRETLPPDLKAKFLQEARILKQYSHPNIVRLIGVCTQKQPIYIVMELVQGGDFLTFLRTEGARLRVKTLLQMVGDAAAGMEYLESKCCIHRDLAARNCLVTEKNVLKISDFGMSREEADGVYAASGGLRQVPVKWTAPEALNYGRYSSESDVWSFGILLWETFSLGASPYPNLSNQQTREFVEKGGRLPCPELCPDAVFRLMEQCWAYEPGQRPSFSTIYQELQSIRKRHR

Compound | Tm [1] | Tm [2] | Tm [3] | Tm [4] | Tm [5] | Tm [6] | Tm [7] | Tm [8] | Tm [9] | Tm [10]
C[C@H]1CCCC(=O)[C@@H](C)CC/C=C/c2cc(O)cc(O)c2C(=O)O1 | < 2 °C | < 2 °C | < 2 °C | < 2 °C | < 2 °C | < 2 °C | < 2 °C | < 2 °C | < 2 °C | 3.5 °C
COc1cc(O)c2c(c1)/C=C/CC[C@H](C)C(=O)CCC[C@H](C)OC2=O | < 2 °C | < 2 °C | < 2 °C | < 2 °C | < 2 °C | < 2 °C | < 2 °C | < 2 °C | < 2 °C | 2.5 °C
COC1=C2C[C@@H](C)C[C@H](OC)[C@H](O)[C@@H](C)/C=C(\C)[C@H](OC(N)=O)[C@@H](OC)/C=C\C=C(/C)C(=O)NC(=CC1=O)C2=O | < 2 °C | < 2 °C | < 2 °C | < 2 °C | < 2 °C | < 2 °C | < 2 °C | < 2 °C | < 2 °C | < 2 °C
COc1cc2c(c(OC)c1)C(=O)O[C@@H](C)CCCC(=O)[C@@H](C)CC/C=C/2 | < 2 °C | < 2 °C | < 2 °C | < 2 °C | < 2 °C | < 2 °C | < 2 °C | < 2 °C | < 2 °C | < 2 °C
C[C@@H]1C[C@H]2O[C@@H]2/C=C\C=C\C(=O)Cc2c(Cl)c(O)cc(O)c2C(=O)O1 [RADICICOL] | < 2 °C | < 2 °C | < 2 °C | < 2 °C | < 2 °C | < 2 °C | < 2 °C | < 2 °C | < 2 °C | < 2 °C
COc1cc2c(c(OC)c1)C(=O)O[C@@H](C)CCC[C@@H](O)[C@@H](C)CC/C=C/2 | < 2 °C | < 2 °C | < 2 °C | < 2 °C | < 2 °C | < 2 °C | < 2 °C | < 2 °C | < 2 °C | < 2 °C
C[C@H]1CCCC(=O)CCC/C=C/c2cc(O)cc(O)c2C(=O)O1 | < 2 °C | < 2 °C | < 2 °C | < 2 °C | < 2 °C | < 2 °C | < 2 °C | 4.6 °C | < 2 °C | 4.4 °C
